According to PMC7004075 (Clinical Pharmacology in Drug Development, 2019):

What was measured:
[1] = system: endogenous glucose production, nonhepatic glucose uptake; conditions: peripheral administration at 1.8 pmol/kg/min, preclinical; cited from earlier work
[2] = system: plasma glucose in patients with T2DM; test: Plasma glucose pharmacodynamics, Cohort 2; type: in vivo, human
How it was run: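 Dosing was before each of 2 ADA meals set 4, 5 or 6 h apart and eaten within 30 min. Blood was taken predose and 10–180 min postdose. Baseline-adjusted glucose AUC0‑180min and Cmin were analysed by a mixed-effects model (sequence, period, treatment; patient-within-sequence random).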

patients with T2DM = test: Safety and tolerability; type: in vivo, human; conditions: for overall safety and tolerability: patients with T2DM, different dosing conditions
[3] = system: plasma glucose in patients with T2DM; test: Plasma glucose pharmacodynamics, Cohort 1; type: in vivo, human
[4] = Plasma insulin tregopil pharmacokinetics, Cohort 2; type: in vivo, human; conditions: for plasma insulin tregopil Cmax, mean ± SD / plasma insulin tregopil AUC0-180min, mean ± SD: 30 mg oral
[5] = Cohort 2, 5-hour between-meal interval, afternoon dose
[6] = Cohort 2, 5-hour between-meal interval, morning dose

Substance: human insulin: human insulin infused into portal vein or peripherally in preclinical studies
- increase in plasma insulin levels in the peripheral artery [1]: 2 fold

Substance: insulin tregopil: PEGylated recombinant human insulin with a single methoxy-triethylene-glycol-propionyl unit on the Lys-β29-amino group; oral tablets
- intrasubject variability for the baseline-adjusted PD response Cmin ([2]; Cohort 2, insulin tregopil groups (placebo 9.16%)): 11.61%
- intrasubject variability for the baseline-adjusted PD response AUC0-180mins ([2]; Cohort 2, insulin tregopil groups (placebo 9.17%)): 8.41%
- events of hypoglycemia (patients with T2DM; Cohort 1): 4 events
- events of hypoglycemia (patients with T2DM; Cohort 1, 30 minute premeal dosing time group): 3 events
- events of hypoglycemia (patients with T2DM; Cohort 2, all in the afternoon): 5 events
- events of hypoglycemia (patients with T2DM; all cohorts): 43 events
- hypoglycemic events mild in severity (patients with T2DM; all cohorts): 83.7%
- patient discontinuations from the study due to AEs (patients with T2DM; all cohorts): no patient discontinuations
- duration of hypoglycemic symptoms (patients with T2DM; generally): approximately 30 minutes
- overall safety and tolerability (patients with T2DM): safe and well tolerated
- overall safety and tolerability (patients with T2DM; listed as Insulin tregopil): well tolerated
- 2-hour postprandial glucose (PPG), higher than the premeal levels ([3]; Cohort 1, 10 minute premeal group (placebo 55%)): 36%
- 2-hour postprandial glucose (PPG), higher than the premeal levels ([3]; Cohort 1, 20 minute premeal group (placebo 55%)): 55%
- 2-hour postprandial glucose (PPG), higher than the premeal levels ([3]; Cohort 1, 30 minute premeal group (placebo 55%)): 77%
- duration of glucose-lowering action ([3]; oral, patients with T2DM): approximately 2 hours
- intersubject variability of plasma insulin tregopil AUC0-180mins ([4]; Cohort 2): 144.0%
- intersubject variability of plasma insulin tregopil Cmax ([4]; Cohort 2): 124.7%
- intrasubject variability of plasma insulin tregopil Cmax ([4]; Cohort 2): 64.7%
- plasma insulin tregopil Cmax, mean ± SD ([4]; Cohort 2, 4-hour between-meal interval, afternoon dose): 6760 ± 7680 µg/mL
- plasma insulin tregopil Cmax, mean ± SD ([4]; Cohort 2, 4-hour between-meal interval, morning dose): 11330 ± 9870 µg/mL
- plasma insulin tregopil AUC0-180min, mean ± SD [4, 5]: 209.27 ± 186.61 mg·min/mL
- plasma insulin tregopil Cmax, mean ± SD [4, 5]: 7139 ± 5691 µg/mL
- plasma insulin tregopil AUC0-180min, mean ± SD [4, 6]: 320.60 ± 196.340 mg·min/mL
- plasma insulin tregopil Cmax, mean ± SD [4, 6]: 10140 ± 5310 µg/mL
- plasma insulin tregopil Cmax, mean ± SD ([4]; Cohort 2, 6-hour between-meal interval, morning dose (first value)): 11320 ± 8730 µg/mL
